Bioassay records deposited in PubChem by several laboratories.
Rows were chosen to be rich in hits. Some 5.4% of all compounds tested hit in one or more screens of this group.
Mdm2 MdmX PPI: human Mdm2/MdmX binding inhibition. O15151+Q00987. SaOS-2 split-luciferase Mdm2/MdmX complementation, luminescence. inhibition, % at 8 µM. hit rate 3% among 330,000. AID 485346;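 active = inhibition of at least 50% at 8 µM in the primary screen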
Target sequence (O15151 whole entry, looked up): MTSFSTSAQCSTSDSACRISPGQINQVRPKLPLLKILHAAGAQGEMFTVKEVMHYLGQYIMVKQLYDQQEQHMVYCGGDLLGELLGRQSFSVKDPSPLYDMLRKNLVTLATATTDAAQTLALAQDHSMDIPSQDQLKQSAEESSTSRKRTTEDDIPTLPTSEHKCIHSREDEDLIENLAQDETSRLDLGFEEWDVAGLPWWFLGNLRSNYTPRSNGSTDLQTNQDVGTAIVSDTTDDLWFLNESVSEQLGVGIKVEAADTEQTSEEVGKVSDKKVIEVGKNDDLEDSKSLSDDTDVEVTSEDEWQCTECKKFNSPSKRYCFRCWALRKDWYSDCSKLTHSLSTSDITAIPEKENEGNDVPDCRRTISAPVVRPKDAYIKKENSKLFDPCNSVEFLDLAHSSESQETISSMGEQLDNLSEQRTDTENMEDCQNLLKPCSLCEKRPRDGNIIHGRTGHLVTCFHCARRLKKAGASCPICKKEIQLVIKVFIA
Target sequence (Q00987 whole entry, looked up): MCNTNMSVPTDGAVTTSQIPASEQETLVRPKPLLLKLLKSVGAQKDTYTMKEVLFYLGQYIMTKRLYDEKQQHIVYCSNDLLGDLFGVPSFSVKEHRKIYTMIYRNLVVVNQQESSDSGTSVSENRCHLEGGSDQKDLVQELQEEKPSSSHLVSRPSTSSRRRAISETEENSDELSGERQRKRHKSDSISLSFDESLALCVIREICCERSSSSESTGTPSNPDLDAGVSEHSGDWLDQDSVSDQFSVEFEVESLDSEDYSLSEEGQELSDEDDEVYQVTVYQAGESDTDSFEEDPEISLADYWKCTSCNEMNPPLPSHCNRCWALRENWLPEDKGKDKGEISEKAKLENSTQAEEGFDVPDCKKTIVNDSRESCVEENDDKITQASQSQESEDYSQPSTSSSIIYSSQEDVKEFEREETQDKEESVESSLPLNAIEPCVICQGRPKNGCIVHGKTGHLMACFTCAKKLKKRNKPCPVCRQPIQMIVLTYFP
T cruzi inh: blocks replication of Trypanosoma cruzi | T. cruzi beta-gal in NIH3T3, luminescence, 90 h | inhibition, % (test concentration not listed) | hit rate 1.4% among 300,000 | AID 1885;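 active = mean inhibition across valid replicates above about 55%, limit read from the data; inconclusive = mean below that limit but half or more replicates reach it; inactive = mean below it, under half of replicates reach it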;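 also: signal also drops with host cell toxicity which is not excluded here; 0% = plate median of DMSO wells and 100% = zero luminescence signal; higher percent means less beta-gal luminescence so fewer parasites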
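Assay system: NIH/3T3 fibroblasts plus reporter T. cruzi. Amount: NIH/3T3 cells, 5,000 per well. Buffer or medium: DMEM, 2% fetal bovine serum. Doses: compound pinned at 50 nL/well, DMSO. Schedule: ≥90 h infection period, 3 h prior cell attachment. Signal: luminescent β-galactosidase signal after 60 min lysis. Read-out: parasite load inhibition, %.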
aSyn UTR inh: 5' untranslated region of α-synuclein, MLPCN primary screen | alpha-synuclein 5'UTR reporter, inhibitor activity | inhibition, % (tested at 7.5 µM) | hit rate 0.82% among 300,000 | AID 1813; in the data active = inhibition above about 60%; inconclusive = no clear call, values can overlap the other calls;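 also: H4 neuroglioblastoma cells stably carrying SNCA 5'UTR luciferase fusion; 0% = DMSO wells and 100% = positive control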
SKKanGAS inh: SKKanGAS growth inhibition. S. pyogenes SKKanGAS, kanamycin growth, BacTiter-Glo, 6 h. inhibition, % at 7.5 µM. hit rate 1.3% among 300,000;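 active = mean replicate score, as percent of positive control median, at least 50; inconclusive = mean below 50 but one replicate at or above 50; inactive = mean and every replicate below 50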;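 also: strain carries kanamycin resistance gene driven by streptokinase promoter and grows in 40 µg/ml kanamycin; loss of luminescence reflects streptokinase promoter inhibition or plain growth inhibition; 0% = median of DMSO wells and 100% = positive control at its reference dose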
CSC inhib: blocks cancer stem cells; cancer stem cell-like cells viability, luminescence; inhibition, % at 7.5 µM; hit rate 1.1% among 300,000; AID 2717; in the data active = inhibition above about 75%; inconclusive = no clear call, values can overlap the other calls; tested in HMLE shEcad cells
* marks the source's active call; other numbers are inactive results; ? = inconclusive; / = not tested or not shown; ! = a repeat was not active.

SMILES	Mdm2 MdmX PPI	T cruzi inh	aSyn UTR inh	SKKanGAS inh	CSC inhib
CCN(C(=O)CN1C(=O)COc2ccc(S(=O)(=O)N3CCCCCC3)cc21)c1cccc(C)c1	26.4	-0.6	25.1	-0.5	-11.6
COc1ccc(C2c3[nH]c4ccccc4c3CCN2CCCn2cccn2)c(F)c1 (centres undefined)	-0.8	15.3	5.0	-2.2	4.8
O=S(=O)(c1ccc(Cl)c(Cl)c1)c1snnc1-c1ccccc1	/	-21.9	118.1*	29.0	/
CC1C(=O)OC2C1CCC1(C)CCC(=O)C(C)C21 (centres undefined)	-1.2	54.7*	10.7	-3.4	10.0
O=C(Nc1cc(Oc2ccccc2)cc([N+](=O)[O-])c1)C12CC3CC(C1)CC(n1cnc(Cl)n1)(C3)C2	22.2	61.7*	17.9	17.0	20.8
Cc1cc(Br)c2c(c1)C(O)(N1CCCCC1C)C(=O)N2 (centres undefined)	-4.1	-1.4	17.6	2.1	4.3
O=C(NNC(=O)c1ccccc1O)c1ccc(Cl)cc1	-31.9	-10.7	-80.9	7.9	12.1
Cc1ccc(/C=N/n2c(-c3cccs3)n[nH]c2=S)cc1	26.8	-5.9	20.2	12.1	15.8
CCc1c(C)c(C#N)c2nc3ccccc3n2c1Cl	/	30.3	105.3*	-3.1	/
CC(C)(C)OC(=O)N1CCC(NC(=O)c2nc[nH]c2C(=O)NCC(=O)OCc2ccccc2)CC1	22.6	14.0	5.9	2.6	1.2
COc1ccc(NS(=O)(=O)c2ccc(N3CCOCC3)c(NC(=O)c3ccccc3Cl)c2)cc1	-8.6	-10.0	15.1	9.3	1.5
Cc1cc(C(=O)N/N=C/c2cc(N=Nc3ccccc3)ccc2O)n[nH]1	/	45.4	65.5*	87.8*	108.7*
COc1ccc(Nc2nc(-c3ccccc3)nc3ccccc23)c(OC)c1	25.1	64.6*	-15.5	5.6	11.7
Cc1c(-c2cccc(Cl)c2)nc2ccccc2c1C(=O)OCC(=O)Nc1ccc2c(c1)OCO2	46.5	55.0*	33.8	38.1	154.9*
Cc1cccc2c(C(=O)Nn3cnnc3)cc(-c3ccccc3Cl)nc12	22.0	-4.9	-1.3	14.9	2.8
O=C(COc1ccccc1)NC(=S)Nc1ccc2c(c1)Cc1ccccc1-2	23.5	61.0*	-23.6	-1.7	/
Cc1cc2oc(=O)cc(CN3CCN(S(=O)(=O)/C=C/c4ccccc4)CC3)c2cc1C	10.4	66.2*	42.6	-6.7	8.4
c1ccc2c(c1)cnc1ccccc12	4.9	4.8	-22.2	-4.5	16.9
CCC(C)(C)C1CCC2(CC1)NC(=O)N(CC(=O)NCCc1ccc(OC)c(OC)c1)C2=O (centres undefined)	23.7	/	/	/	/
CCOc1ccc(C2C(C(=O)c3ccc(C)o3)=C(O)C(=O)N2c2nc(C)c(C(=O)OC)s2)cc1 (centres undefined)	1.4	-20.1	-92.4	31.8	12.0
Cc1cccc(C(=O)NC(=S)NNC(=O)Cc2ccccc2)c1	19.5	-21.7	-11.6	19.7	-7.5
CC(C)COc1ccc(C(=O)Nc2scc(-c3ccc(Cl)cc3Cl)c2C(N)=O)cc1	31.4	55.1*	19.0	1.0	44.1
COC(=O)C1CCN(C(=O)CN(C)Cc2ccc(C(C)(C)C)cc2)CC1	24.4	66.9*	8.1	-0.7	0.2
Cc1ccc(CNC(=O)CCC2CCCN(Cc3c(C)nn(C(C)C)c3C)C2)o1 (centres undefined)	9.6	67.4*	2.9	5.3	-7.4
Cc1ccc2occ(C(c3nnnn3C3CCCC3)N3CCN(C(=O)c4ccco4)CC3)c(=O)c2c1 (centres undefined)	15.7	5.5	8.1	4.8	-4.3
SMILES	Mdm2 MdmX PPI	T cruzi inh	aSyn UTR inh	SKKanGAS inh	CSC inhib
O=[N+]([O-])c1ccc(N2CCCCC2)cc1NCCOc1ccccc1	8.8	9.4	-41.0	2.4	19.7
COc1ccc(OCc2cc(C(=O)N(C)C3CCOCC3)no2)c2ccccc12	-25.5	1.8	-54.1	-1.7	0.1
Cc1cnc(NC(=O)c2nn(C)cc2[N+](=O)[O-])s1	34.8	-74.2	-43.4	5.2	/
Cc1nc(NC(=O)C2CCCC2)sc1Cc1ccc2c(c1)OCO2	-52.1	7.3	-57.1	-11.8	23.6
O=c1cc(N2CCCCC2)c(-c2ccccc2)nn1Cc1ccc(F)cc1	15.7	55.0*	30.1	16.7	40.1
CC1CCCCN1Cc1nc2c(c(=O)n(C)c(=O)n2C)n1Cc1c(F)cccc1Cl (centres undefined)	28.3	/	/	/	76.6*
O=C(Nc1ccc(N2CCN(C(=O)c3ccc(Cl)cc3)CC2)cc1)c1ccc([N+](=O)[O-])o1	/	93.4*	119.6*	-0.8	/
COc1ccc(Cc2noc(CN3CCCN(C4Cc5ccccc5C4)CC3)n2)cc1OC	21.2	60.0*	0.6	3.2	17.2
O=C(N/N=C/c1ccc([N+](=O)[O-])o1)c1ccc2c(c1)OCO2	29.5	69.3*	93.6*	3.5	-13.4
COC(=O)[C@H]1[C@H](CCc2ccccc2)NC(=O)N(Cc2ccccc2)[C@@H]1C	/	-9.7	-0.1	72.8*	6.2
O=C(O)CSc1nc2ccc(C(=O)c3ccccc3)cc2[nH]1	10.9	-8.9	-11.3	11.8	-3.9
O=C1C=CC(=O)C(C2=C3C(=O)N(CCc4ccccc4)CC(=O)N3CCC2)=C1	27.3	?	23.7	-4.4	28.8
COCCNC(=O)c1oc2ccc3c(c2c1C)C(O)CC(C)(C)O3 (centres undefined)	0.0	-9.5	8.3	-0.1	-6.3
CC(C)(C)C(=O)C(Oc1cccc2nonc12)n1cncn1 (centres undefined)	14.1	-9.3	13.1	-5.0	-6.1
Cc1ccc(-n2nc(C(=O)N/N=C/c3cccc(C(F)(F)F)c3)c3ccccc3c2=O)cc1C	48.2	-5.4	-8.7	-0.9	-10.4
Nc1[nH]n(-c2ccccc2)c(=O)c1N=Nc1ccc2c(c1)OCO2	-169.1	12.0	-204.6	0.3	112.9*
COc1ccc(-c2cn(-c3ccccc3)c3[n+]2CCS3)cc1	32.3	58.1*!	-7.0	0.0	23.2
COc1ccc(C)cc1NC(=O)CNC(c1ccccc1)c1ccc(C)cc1 (centres undefined)	47.3	-9.9	103.5*	37.9	55.9
O=C(Nc1ccccn1)c1ccc(Cl)s1	-36.0	-3.7	-128.5	-2.5	-1.1
O=C(/C=C/c1ccnc2ccccc12)c1cccs1	-30.7	6.4	-79.9	-9.6	85.7*
O=C(Nc1ccc(N2CCOCC2)c(S(=O)(=O)Nc2cc(Cl)ccc2Cl)c1)c1cccnc1	24.0	5.7	-4.0	10.9	2.6
Fc1ccccc1C1c2[nH]c3ccccc3c2CCN1Cc1cccn1-c1ncccn1 (centres undefined)	49.2	77.4*	2.4	-0.8	5.5
CN1CCN(CCOc2ccc(Cl)c(Cl)c2)CC1	0.2	55.8*	6.2	-5.6	34.6
CC(Sc1ccc(Cl)cc1)C(=O)NNC(=O)c1ccco1 (centres undefined)	22.7	/	/	/	-14.9
O=C(N/N=C/c1cc(Br)ccc1O)C(=O)Nc1ccccc1OC(F)(F)C(F)F	/	56.6*	82.2*	102.8*	96.4*
CC1(C)Cc2cccc(Oc3cc(NN4CCCCC4)c([N+](=O)[O-])cc3[N+](=O)[O-])c2O1	9.2	31.9	12.1	1.3	-14.6
Cc1oc(-c2cccs2)nc1CNC[C@H]1O[C@@H](n2cnc3c(N)ncnc32)[C@H](O)[C@@H]1O	16.5	/	/	/	/
O=C(NC1=NCCS1)c1cc(-c2ccccc2)nn1-c1ccccc1	31.7	14.4	-39.6	51.3*	/
